Laboratory results as given in paper PMC3738144 (British Journal of Cancer, 2013).

How the values were obtained:
[1] = Plasma pharmacokinetics of lenvatinib, carboplatin and paclitaxel; assay type: in vivo; conditions: human
[2] = tested on: patients with stage IIIB/IV NSCLC; assay type: in vivo, human
[3] = tested on: patients with stage IIIB/IV NSCLC; test: Safety assessment: adverse events graded by CTCAE version 3.0; assay type: in vivo, human
[4] = tested on: NSCLC (stage IIIB/IV) target lesions; test: Antitumor activity by RECIST version 1.0; assay type: in vivo, human
Method in brief: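 Chemotherapy-naïve stage IIIB/IV NSCLC patients (20–74 y, ECOG 0–1, ≥1 measurable lesion) took oral test compound continuously BID. […] Investigators assessed tumours by RECIST 1.0 every two cycles. PFS ran from treatment start to PD or death (Kaplan–Meier).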

[5] = tested on: plasma angiogenic proteins and cytokines; test: Plasma biomarker; assay type: in vivo, human; conditions: median (minimum–maximum), lenvatinib with carboplatin/paclitaxel
[6] = 4 mg BID (n=22) with carboplatin/paclitaxel
[7] = 4 mg level (22 patients) with carboplatin/paclitaxel
[8] = 6 mg BID (n=6) with carboplatin/paclitaxel

CC(=O)O[C@H]1C(=O)[C@@]2(C)[C@H]([C@H](OC(=O)c3ccccc3)[C@]3(O)C[C@H](OC(=O)[C@H](O)[C@@H](NC(=O)c4ccccc4)c4ccccc4)C(C)=C1C3(C)C)[C@]1(OC(C)=O)CO[C@@H]1C[C@@H]2O [Paclitaxel, reference compound]
clearance ([1]; intravenous, CL, paclitaxel 200 mg m^−2, with lenvatinib 4 mg BID (n=6), mean±s.d.): 240 mL/min | Vd ([1]; intravenous, Vss, paclitaxel 200 mg m^−2, with lenvatinib 4 mg BID (n=6), mean±s.d.): 69.1 ± 27.7 L | half-life ([1]; intravenous, t1/2, paclitaxel 200 mg m^−2, with lenvatinib 4 mg BID (n=6), mean±s.d.): 6.65 ± 0.39 h

COc1cc2nccc(Oc3ccc(NC(=O)NC4CC4)c(Cl)c3)c2cc1C(N)=O [lenvatinib, Lenvatinib]
dose-limiting toxicities (DLTs) ([2]; 4 mg BID (n=6), dose-finding cohort): No DLTs | maximum tolerated dose (MTD) of lenvatinib ([2]; oral, with carboplatin (AUC 6)/paclitaxel (200 mg m^−2) day 1 every 3 weeks, advanced NSCLC): 4 mg BID | patients with a treatment-related serious AE ([3]; 4 mg BID): 7 n | Anaemia Grade 3, treatment-related adverse event [3, 6]: 3 (14) n (%) | Anaemia Grade 4, treatment-related adverse event [3, 6]: 0 n (%) | Anal abscess Grade 3, treatment-related adverse event [3, 6]: 1 (5) n (%) | Anal abscess Grade 4, treatment-related adverse event [3, 6]: 0 n (%) | Decreased appetite Grade 3, treatment-related adverse event [3, 6]: 1 (5) n (%) | Decreased appetite Grade 4, treatment-related adverse event [3, 6]: 0 n (%) | Diarrhoea Grade 3, treatment-related adverse event [3, 6]: 1 (5) n (%) | Diarrhoea Grade 4, treatment-related adverse event [3, 6]: 0 n (%) | Febrile neutropenia Grade 3, treatment-related adverse event [3, 6]: 5 (23) n (%) | Febrile neutropenia Grade 4, treatment-related adverse event [3, 6]: 0 n (%) | Gingival infection Grade 3, treatment-related adverse event [3, 6]: 1 (5) n (%) | Gingival infection Grade 4, treatment-related adverse event [3, 6]: 0 n (%) | Hypertension Grade 3, treatment-related adverse event [3, 6]: 8 (36) n (%) | Hypertension Grade 4, treatment-related adverse event [3, 6]: 0 n (%) | Hypocalcemia Grade 3, treatment-related adverse event [3, 6]: 1 (5) n (%) | Hypocalcemia Grade 4, treatment-related adverse event [3, 6]: 0 n (%) | Hyponatremia Grade 3, treatment-related adverse event [3, 6]: 1 (5) n (%) | Hyponatremia Grade 4, treatment-related adverse event [3, 6]: 0 n (%) | Leukopenia Grade 3, treatment-related adverse event [3, 6]: 10 (46) n (%) | Leukopenia Grade 4, treatment-related adverse event [3, 6]: 1 (5) n (%) | Lymphopenia Grade 3, treatment-related adverse event [3, 6]: 1 (5) n (%) | Lymphopenia Grade 4, treatment-related adverse event [3, 6]: 0 n (%) | Nausea Grade 3, treatment-related adverse event [3, 6]: 1 (5) n (%) | Nausea Grade 4, treatment-related adverse event [3, 6]: 0 n (%) | Neurogenic bladder Grade 3, treatment-related adverse event [3, 6]: 1 (5) n (%) | Neurogenic bladder Grade 4, treatment-related adverse event [3, 6]: 0 n (%) | Neutropenia Grade 3, treatment-related adverse event [3, 6]: 0 n (%) | Neutropenia Grade 4, treatment-related adverse event [3, 6]: 21 (95) n (%) | Peripheral sensory neuropathy Grade 3, treatment-related adverse event [3, 6]: 1 (5) n (%) | Peripheral sensory neuropathy Grade 4, treatment-related adverse event [3, 6]: 0 n (%) | Pneumonia Grade 3, treatment-related adverse event [3, 6]: 1 (5) n (%) | Pneumonia Grade 4, treatment-related adverse event [3, 6]: 0 n (%) | Proteinuria Grade 3, treatment-related adverse event [3, 6]: 2 (9) n (%) | Proteinuria Grade 4, treatment-related adverse event [3, 6]: 0 n (%) | Pyelonephritis Grade 3, treatment-related adverse event [3, 6]: 1 (5) n (%) | Pyelonephritis Grade 4, treatment-related adverse event [3, 6]: 0 n (%) | Syncope Grade 3, treatment-related adverse event [3, 6]: 0 n (%) | Syncope Grade 4, treatment-related adverse event [3, 6]: 0 n (%) | Thrombocytopenia Grade 3, treatment-related adverse event [3, 6]: 4 (18) n (%) | Thrombocytopenia Grade 4, treatment-related adverse event [3, 6]: 2 (9) n (%) | Thrombosis Grade 3, treatment-related adverse event [3, 6]: 1 (5) n (%) | Thrombosis Grade 4, treatment-related adverse event [3, 6]: 0 n (%) | Vomiting Grade 3, treatment-related adverse event [3, 6]: 1 (5) n (%) | Vomiting Grade 4, treatment-related adverse event [3, 6]: 0 n (%) | Weight decreased Grade 3, treatment-related adverse event [3, 6]: 1 (5) n (%) | Weight decreased Grade 4, treatment-related adverse event [3, 6]: 0 n (%) | alopecia incidence (all grades) [3, 7]: 95% | arthralgia incidence (all grades) [3, 7]: 95% | grade 3 or 4 febrile neutropenia [3, 7]: 23% | grade 3 or 4 hypertension [3, 7]: 36% | grade 3 or 4 leukopenia [3, 7]: 50% | grade 3 or 4 neutropenia [3, 7]: 95% | grade 3 or 4 thrombocytopenia [3, 7]: 27% | leukopenia incidence (all grades) [3, 7]: 95% | neutropenia incidence (all grades) [3, 7]: 95% | peripheral sensory neuropathy incidence (all grades) [3, 7]: 95% | patients with a treatment-related serious AE ([3]; 6 mg BID): 2 n | Anaemia Grade 3, treatment-related adverse event [3, 8]: 0 n (%) | Anaemia Grade 4, treatment-related adverse event [3, 8]: 0 n (%) | Anal abscess Grade 3, treatment-related adverse event [3, 8]: 0 n (%) | Anal abscess Grade 4, treatment-related adverse event [3, 8]: 0 n (%) | Decreased appetite Grade 3, treatment-related adverse event [3, 8]: 0 n (%) | Decreased appetite Grade 4, treatment-related adverse event [3, 8]: 0 n (%) | Diarrhoea Grade 3, treatment-related adverse event [3, 8]: 0 n (%) | Diarrhoea Grade 4, treatment-related adverse event [3, 8]: 0 n (%) | Febrile neutropenia Grade 3, treatment-related adverse event [3, 8]: 1 (17) n (%) | Febrile neutropenia Grade 4, treatment-related adverse event [3, 8]: 0 n (%) | Gingival infection Grade 3, treatment-related adverse event [3, 8]: 1 (17) n (%) | Gingival infection Grade 4, treatment-related adverse event [3, 8]: 0 n (%) | Hypertension Grade 3, treatment-related adverse event [3, 8]: 4 (67) n (%) | Hypertension Grade 4, treatment-related adverse event [3, 8]: 0 n (%) | Hypocalcemia Grade 3, treatment-related adverse event [3, 8]: 0 n (%) | Hypocalcemia Grade 4, treatment-related adverse event [3, 8]: 0 n (%) | Hyponatremia Grade 3, treatment-related adverse event [3, 8]: 0 n (%) | Hyponatremia Grade 4, treatment-related adverse event [3, 8]: 0 n (%) | Leukopenia Grade 3, treatment-related adverse event [3, 8]: 2 (33) n (%) | Leukopenia Grade 4, treatment-related adverse event [3, 8]: 1 (17) n (%) | Lymphopenia Grade 3, treatment-related adverse event [3, 8]: 0 n (%) | Lymphopenia Grade 4, treatment-related adverse event [3, 8]: 0 n (%) | Nausea Grade 3, treatment-related adverse event [3, 8]: 0 n (%) | Nausea Grade 4, treatment-related adverse event [3, 8]: 0 n (%) | Neurogenic bladder Grade 3, treatment-related adverse event [3, 8]: 0 n (%) | Neurogenic bladder Grade 4, treatment-related adverse event [3, 8]: 0 n (%) | Neutropenia Grade 3, treatment-related adverse event [3, 8]: 0 n (%) | Neutropenia Grade 4, treatment-related adverse event [3, 8]: 5 (83) n (%) | Peripheral sensory neuropathy Grade 3, treatment-related adverse event [3, 8]: 0 n (%) | Peripheral sensory neuropathy Grade 4, treatment-related adverse event [3, 8]: 0 n (%) | Pneumonia Grade 3, treatment-related adverse event [3, 8]: 2 (33) n (%) | Pneumonia Grade 4, treatment-related adverse event [3, 8]: 0 n (%) | Proteinuria Grade 3, treatment-related adverse event [3, 8]: 0 n (%) | Proteinuria Grade 4, treatment-related adverse event [3, 8]: 0 n (%) | Pyelonephritis Grade 3, treatment-related adverse event [3, 8]: 0 n (%) | Pyelonephritis Grade 4, treatment-related adverse event [3, 8]: 0 n (%) | Syncope Grade 3, treatment-related adverse event [3, 8]: 1 (17) n (%) | Syncope Grade 4, treatment-related adverse event [3, 8]: 0 n (%) | Thrombocytopenia Grade 3, treatment-related adverse event [3, 8]: 0 n (%) | Thrombocytopenia Grade 4, treatment-related adverse event [3, 8]: 0 n (%) | Thrombosis Grade 3, treatment-related adverse event [3, 8]: 0 n (%) | Thrombosis Grade 4, treatment-related adverse event [3, 8]: 0 n (%) | Vomiting Grade 3, treatment-related adverse event [3, 8]: 0 n (%) | Vomiting Grade 4, treatment-related adverse event [3, 8]: 0 n (%) | Weight decreased Grade 3, treatment-related adverse event [3, 8]: 0 n (%) | Weight decreased Grade 4, treatment-related adverse event [3, 8]: 0 n (%) | SAE febrile neutropenia ([3]; all 28 patients): 7% | SAE pneumonia ([3]; all 28 patients): 7% | deaths ([3]; all 28 patients): No deaths were reported | patients with a treatment-related serious AE ([3]; all 28 patients (4 and 6 mg BID)): Nine | changes in mean QT interval and QTcF ([3]; combination or maintenance therapy): no changes of clinical importance | Cmax ([1]; oral, 4 mg): 97.5 ± 38.4 ng/mL | Tmax ([1]; oral, 4 mg, tmax, lenvatinib in plasma, lenvatinib 4 mg BID (n=6) with carboplatin/paclitaxel, median (minimum–maximum)): 4.18 h | Cmax ([1]; oral, 6 mg): 138 ± 35.3 ng/mL | Tmax ([1]; oral, 6 mg, Median time of maximum concentration (tmax), lenvatinib, across 4 and 6 mg BID groups): 4.18 to 4.27 h | AUC(0-t) ([1]; oral, 6 mg, mean AUC(0−t), lenvatinib, across 4 and 6 mg BID groups): 692 to 848 ng·h/mL | Best response CR [4, 6]: 1 (5) n (%) | Best response NE [4, 6]: 1 (5) n (%) | Best response PD [4, 6]: 1 (5) n (%) | Best response PR [4, 6]: 14 (64) n (%) | Best response SD [4, 6]: 5 (23) n (%) | ORR (CR+PR) [4, 6]: 15 (68) n (%) | Median PFS ([4]; 4 mg BID groups with carboplatin/paclitaxel): 9.0 months | Best response CR [4, 8]: 0 (0) n (%) | Best response NE [4, 8]: 2 (33) n (%) | Best response PD [4, 8]: 0 (0) n (%) | Best response PR [4, 8]: 2 (33) n (%) | Best response SD [4, 8]: 2 (33) n (%) | ORR (CR+PR) [4, 8]: 2 (33) n (%) | complete response ([4]; 22 patients at the 4 mg level): 5% | partial response ([4]; 22 patients at the 4 mg level): 64% | Best response CR ([4]; Total (n=28)): 1 (4) n (%) | Best response NE ([4]; Total (n=28)): 3 (11) n (%) | Best response PD ([4]; Total (n=28)): 1 (4) n (%) | Best response PR ([4]; Total (n=28)): 16 (57) n (%) | Best response SD ([4]; Total (n=28)): 7 (25) n (%) | ORR (CR+PR) ([4]; Total (n=28)): 17 (61) n (%) | Median PFS ([4]; total): 9.0 months | median duration of response ([4]; total): 7.0 months | FGF-2 plasma, observed value ([5]; Cycle 1 day 8 (n=26)): 17.2 (7–59) pg ml^−1 | G-CSF plasma, observed value ([5]; Cycle 1 day 8 (n=26)): 7.6 (3–27) pg ml^−1 | HGF plasma, observed value ([5]; Cycle 1 day 8 (n=26)): 244.0 (163–353) pg ml^−1 | PDGF-B plasma, observed value ([5]; Cycle 1 day 8 (n=26)): 237.9 (14–2849) pg ml^−1 | SCF plasma, observed value ([5]; Cycle 1 day 8 (n=26)): 101.0 (54–173) pg ml^−1 | FGF-2 plasma, observed value ([5]; Cycle 1 day 22 (n=26)): 16.0 (7–57) pg ml^−1 | G-CSF plasma, observed value ([5]; Cycle 1 day 22 (n=26)): 7.5 (2–17) pg ml^−1 | IL-8 plasma, observed value ([5]; Cycle 1 day 22 (n=26)): 4.4 (3–15) pg ml^−1 | SCF plasma, observed value ([5]; Cycle 1 day 22 (n=26)): 102.9 (43–184) pg ml^−1 | SDF1α plasma, observed value ([5]; Cycle 1 day 22 (n=26)): 76.9 (30–140) pg ml^−1
